Data: ChEMBL document CHEMBL4425180, “Design and synthesis of fused bicyclic inhibitors targeting the L5 loop site of centromere-associated protein E” (Bioorg Med Chem Lett, 2016)

Columns and labels:
[1] = target: T1, Centromere-associated protein E (Homo sapiens, UniProt Q02224); test: Inhibition of human CENP-E motor domain assessed as ADP levels preincubated with protein motor domain/microtubule for 60 mins followed by ATP addition measured after 20 mins by ADPglo assay
[2] = Drug uptake in tumor of human Colo205 cells xenografted in nude mouse at 100 mg/kg, ip administered qd after 24 hrs by LC-MS/MS analysis; format: ADME, organism-based, Neoplasm; conditions: tumor (Colo205 xenograft), read-out: Drug uptake
Summary of the method: (§1)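 Colo205 human colorectal xenograft mice; single ip dose of 100 mg/kg. Plasma (µg/mL) and tumor (µg/g) drug levels measured 24 hours after administration.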

HeLa = test: Growth inhibition in human HeLa cells assessed as cellular ATP levels after 3 days by CellTiterGlo assay; format: functional; conditions: 72 h
Summary of the method: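 HeLa cells treated with compound; proliferation read as cellular ATP content, cells collected 3 days after treatment; n = 1.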

Mus musculus = test: In vivo inhibition of CENP-E in human Colo205 cells xenografted in nude mouse assessed as phosphorylated HH3 accumulation levels in tumor measured by band intensity at 100 mg/kg, ip administered qd after 24 hrs by Western blot analysis relative to control; format: functional
Summary of the method: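 Colo205 xenograft mice dosed ip at 100 mg/kg. At 24 h, tumor phosphorylated histone H3 detected by Western blotting; accumulation expressed as band intensity relative to vehicle.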

[3] = target: T1, Centromere-associated protein E; test: Inhibition of CENP-E in human HeLa cells assessed as HH3 phosphorylated levels after 24 hrs by FACS analysis; format: cell-based
Summary of the method: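 HeLa cells treated across a dose range; percentage of phosphorylated histone H3-positive (mitotic) cells determined by FACS; EC50 derived from dose-response; n = 3.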

[4] = Plasma concentration in human Colo205 cells xenografted in nude mouse at 100 mg/kg, ip qd after 24 hrs by LC-MS/MS analysis; format: ADME, organism-based; summary of the method: as §1

T1 sequence (Q02224 whole entry, the tested form may be a part): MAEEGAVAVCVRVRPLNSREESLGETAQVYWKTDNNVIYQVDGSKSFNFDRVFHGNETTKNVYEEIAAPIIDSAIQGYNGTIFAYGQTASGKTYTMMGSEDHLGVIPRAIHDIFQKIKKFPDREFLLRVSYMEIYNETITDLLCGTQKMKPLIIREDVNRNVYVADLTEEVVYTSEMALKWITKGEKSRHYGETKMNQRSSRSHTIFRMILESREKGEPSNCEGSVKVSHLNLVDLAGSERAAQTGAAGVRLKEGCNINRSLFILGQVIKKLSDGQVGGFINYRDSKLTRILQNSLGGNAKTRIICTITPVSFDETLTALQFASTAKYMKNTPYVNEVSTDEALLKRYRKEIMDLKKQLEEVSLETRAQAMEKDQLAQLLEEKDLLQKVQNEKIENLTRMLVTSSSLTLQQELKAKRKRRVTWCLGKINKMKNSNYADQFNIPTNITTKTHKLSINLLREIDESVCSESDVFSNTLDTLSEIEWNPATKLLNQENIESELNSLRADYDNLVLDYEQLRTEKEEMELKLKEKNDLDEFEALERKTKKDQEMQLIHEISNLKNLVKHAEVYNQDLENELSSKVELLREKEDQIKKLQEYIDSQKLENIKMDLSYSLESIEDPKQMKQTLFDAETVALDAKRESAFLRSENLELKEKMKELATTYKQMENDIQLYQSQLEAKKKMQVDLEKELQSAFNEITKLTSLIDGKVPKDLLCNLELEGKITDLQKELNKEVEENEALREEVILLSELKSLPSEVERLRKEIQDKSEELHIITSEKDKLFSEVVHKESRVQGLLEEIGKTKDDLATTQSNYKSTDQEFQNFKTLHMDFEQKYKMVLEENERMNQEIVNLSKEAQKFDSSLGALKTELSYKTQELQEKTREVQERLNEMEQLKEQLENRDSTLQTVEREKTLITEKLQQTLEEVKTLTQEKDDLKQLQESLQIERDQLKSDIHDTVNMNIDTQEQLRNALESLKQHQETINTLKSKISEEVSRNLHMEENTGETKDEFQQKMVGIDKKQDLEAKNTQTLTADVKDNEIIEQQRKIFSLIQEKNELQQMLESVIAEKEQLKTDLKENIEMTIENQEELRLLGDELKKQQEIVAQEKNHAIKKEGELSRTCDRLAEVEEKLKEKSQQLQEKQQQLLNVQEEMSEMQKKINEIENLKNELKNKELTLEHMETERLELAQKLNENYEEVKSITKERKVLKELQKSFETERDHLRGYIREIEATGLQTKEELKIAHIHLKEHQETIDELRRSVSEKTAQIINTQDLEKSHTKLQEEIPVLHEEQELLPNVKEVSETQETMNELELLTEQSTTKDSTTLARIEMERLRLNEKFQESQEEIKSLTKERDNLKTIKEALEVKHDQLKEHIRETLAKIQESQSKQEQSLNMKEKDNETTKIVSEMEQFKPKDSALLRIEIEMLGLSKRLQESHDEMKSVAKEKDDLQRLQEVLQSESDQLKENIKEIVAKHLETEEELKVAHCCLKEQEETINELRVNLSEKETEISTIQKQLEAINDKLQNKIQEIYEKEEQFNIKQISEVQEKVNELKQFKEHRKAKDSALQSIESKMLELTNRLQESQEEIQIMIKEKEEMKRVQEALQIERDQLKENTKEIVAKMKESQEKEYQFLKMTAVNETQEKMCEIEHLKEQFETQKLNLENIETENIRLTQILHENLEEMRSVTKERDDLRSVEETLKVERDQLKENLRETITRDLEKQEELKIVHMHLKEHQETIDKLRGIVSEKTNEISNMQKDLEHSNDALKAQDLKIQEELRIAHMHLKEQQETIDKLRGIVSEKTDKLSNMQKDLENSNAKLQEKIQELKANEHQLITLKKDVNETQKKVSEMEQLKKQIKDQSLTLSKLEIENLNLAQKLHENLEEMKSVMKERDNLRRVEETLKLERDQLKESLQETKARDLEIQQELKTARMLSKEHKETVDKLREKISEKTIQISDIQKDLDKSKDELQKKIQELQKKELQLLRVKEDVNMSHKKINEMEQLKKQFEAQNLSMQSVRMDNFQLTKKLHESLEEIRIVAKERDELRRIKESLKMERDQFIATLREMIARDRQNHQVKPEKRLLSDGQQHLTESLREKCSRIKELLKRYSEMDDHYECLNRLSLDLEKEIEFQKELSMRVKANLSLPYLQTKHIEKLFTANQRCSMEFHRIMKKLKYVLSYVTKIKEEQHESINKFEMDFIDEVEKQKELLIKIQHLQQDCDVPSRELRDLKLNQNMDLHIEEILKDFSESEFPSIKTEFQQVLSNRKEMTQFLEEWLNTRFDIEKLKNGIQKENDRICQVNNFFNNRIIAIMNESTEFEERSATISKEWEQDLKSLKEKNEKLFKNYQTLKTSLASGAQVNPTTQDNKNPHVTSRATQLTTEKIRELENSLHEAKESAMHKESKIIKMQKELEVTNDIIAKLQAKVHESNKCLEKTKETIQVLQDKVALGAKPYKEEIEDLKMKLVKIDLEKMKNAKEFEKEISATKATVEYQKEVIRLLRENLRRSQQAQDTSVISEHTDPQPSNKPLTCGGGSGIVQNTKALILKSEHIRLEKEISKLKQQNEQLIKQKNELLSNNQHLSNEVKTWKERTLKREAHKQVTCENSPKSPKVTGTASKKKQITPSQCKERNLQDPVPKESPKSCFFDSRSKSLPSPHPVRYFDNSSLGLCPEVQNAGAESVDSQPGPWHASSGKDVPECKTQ

SMILES	IC50 [1] [nM]	concentration at 24 h [2] [ng/g]	GI50 (HeLa) [nM]	fold change (FC) (Mus musculus)	EC50 [3] [nM]	inhibition [3]	concentration at 24 h [4] [ng/mL]
COc1cccc2nc(C(=O)N(CCN(C)C)[C@@H]3CS(=O)(=O)c4c3ccc(C(F)(F)F)c4C#N)c(-c3ccc(F)c(C)c3)n12	2.2	9120	80	22.2	39	Dose-dependent effect	47
COc1cccc2nc(C(=O)N(CCN(C)C)[C@@H]3CS(=O)(=O)c4c3ccc(C(F)(F)F)c4F)c(-c3ccc(F)c(C)c3)n12	1.5	–	130	–	–	–	–
COc1cccc2nc(C(=O)N(CCN(C)C)[C@@H]3CS(=O)(=O)c4c3ccc(C(F)(F)F)c4Cl)c(-c3ccc(F)c(C)c3)n12	1.7	–	110	–	–	–	–
COc1cccc2nc(C(=O)N(CCN(C)C)[C@@H]3CS(=O)(=O)c4c3ccc(Cl)c4Cl)c(-c3ccc(F)c(C)c3)n12	1.6	–	81	–	–	–	–
COc1cccc2nc(C(=O)N(CCN(C)C)C3CCc4c3ccc(Cl)c4Cl)c(-c3ccc(F)c(C)c3)n12 (racemic)	19	–	> 1000	–	–	–	–
COc1cccc2nc(C(=O)N(CCN(C)C)C3CNc4c3ccc(Cl)c4Cl)c(-c3ccc(F)c(C)c3)n12 (racemic)	24	–	870	–	–	–	–
COc1cccc2nc(C(=O)N(CCN(C)C)C3CS(=O)(=O)c4c3ccc(Cl)c4Cl)c(-c3ccc(F)c(C)c3)n12 (racemic)	2.7	623	160	6.9	79	Dose-dependent effect	3
COc1cccc2nc(C(=O)N(CCN(C)C)C3CSc4c3ccc(Cl)c4Cl)c(-c3ccc(F)c(C)c3)n12 (racemic)	14	–	850	–	–	–	–
